ChEMBL document CHEMBL5696442, “Discovery of type II inhibitors of TGFβ-activated kinase 1 (TAK1) and mitogen-activated protein kinase kinase kinase kinase 2 (MAP4K2)” (J Med Chem, 2015)
The source made the active and inactive calls. The rule behind the calls is not given here.

Tests used:
[1] = molecular target: T1, Mitogen-activated protein kinase kinase kinase 5 (Homo sapiens) (UniProt Q99683); assay: Inhibition of MAP3K5 Lys1 labeling site harbouring IAIKEIPERDSR in human A-375 cells at 0.05 uM by KiNativ Profiling analysis relative to control; format: cell-based
T1 sequence (whole entry): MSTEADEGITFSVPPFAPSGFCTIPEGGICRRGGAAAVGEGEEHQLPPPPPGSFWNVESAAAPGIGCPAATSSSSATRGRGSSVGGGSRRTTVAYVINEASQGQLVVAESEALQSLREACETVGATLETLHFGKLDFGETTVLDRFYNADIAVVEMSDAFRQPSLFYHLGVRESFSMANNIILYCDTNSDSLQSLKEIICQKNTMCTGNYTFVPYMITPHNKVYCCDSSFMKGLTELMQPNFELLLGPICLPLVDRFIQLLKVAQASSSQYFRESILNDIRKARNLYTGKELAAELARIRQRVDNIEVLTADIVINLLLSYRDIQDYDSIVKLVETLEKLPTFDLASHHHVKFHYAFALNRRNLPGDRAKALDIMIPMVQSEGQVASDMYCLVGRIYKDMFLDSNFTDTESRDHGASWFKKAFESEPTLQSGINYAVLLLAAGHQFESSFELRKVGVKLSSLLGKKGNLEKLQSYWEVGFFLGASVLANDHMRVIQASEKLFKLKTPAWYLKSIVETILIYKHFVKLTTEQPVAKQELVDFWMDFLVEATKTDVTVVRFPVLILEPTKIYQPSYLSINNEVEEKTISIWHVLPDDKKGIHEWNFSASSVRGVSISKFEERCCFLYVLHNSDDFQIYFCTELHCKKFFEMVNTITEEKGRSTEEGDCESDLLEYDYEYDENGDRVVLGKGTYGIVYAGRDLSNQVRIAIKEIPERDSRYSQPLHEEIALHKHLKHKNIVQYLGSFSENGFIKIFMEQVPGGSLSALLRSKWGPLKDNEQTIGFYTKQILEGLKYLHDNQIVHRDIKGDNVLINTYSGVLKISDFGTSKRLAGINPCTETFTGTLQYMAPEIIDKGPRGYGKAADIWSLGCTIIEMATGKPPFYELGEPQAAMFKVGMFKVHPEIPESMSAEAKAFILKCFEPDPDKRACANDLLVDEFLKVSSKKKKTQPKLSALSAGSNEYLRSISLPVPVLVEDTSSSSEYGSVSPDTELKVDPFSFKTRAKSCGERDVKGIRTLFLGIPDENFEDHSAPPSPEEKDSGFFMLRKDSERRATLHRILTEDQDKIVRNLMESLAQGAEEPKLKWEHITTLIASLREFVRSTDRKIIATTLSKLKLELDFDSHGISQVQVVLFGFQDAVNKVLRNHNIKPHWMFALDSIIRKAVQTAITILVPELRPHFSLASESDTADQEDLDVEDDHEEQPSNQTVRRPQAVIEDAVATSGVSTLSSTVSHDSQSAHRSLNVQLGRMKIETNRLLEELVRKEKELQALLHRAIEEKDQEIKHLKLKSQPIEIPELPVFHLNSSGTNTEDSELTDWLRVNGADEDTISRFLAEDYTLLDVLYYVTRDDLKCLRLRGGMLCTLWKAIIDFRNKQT

[2] = molecular target: Serine/threonine-protein kinase N1 (Homo sapiens) (UniProt Q16512); assay: Inhibition of PKN1 (unknown origin) at 10 uM by Ambit Kinomescan binding assay
[3] = molecular target: Serine/threonine-protein kinase Nek7 (Homo sapiens) (UniProt Q8TDX7); assay: Inhibition of NEK7 (unknown origin) at 10 uM by Ambit Kinomescan binding assay
[4] = molecular target: Serine/threonine-protein kinase tousled-like 2 (Homo sapiens) (UniProt Q86UE8); assay: Inhibition of TLK2 (unknown origin) at 10 uM by Ambit Kinomescan binding assay
[5] = molecular target: Serine/threonine-protein kinase SMG1 (Homo sapiens) (UniProt Q96Q15); assay: Inhibition of SMG1 ATP labeling site harbouring SYPYLFKGLEDLHLDER in human A-375 cells at 5 uM by KiNativ Profiling analysis relative to control; format: cell-based
[6] = molecular target: Serine/threonine-protein kinase B-raf (Homo sapiens, UniProt P15056); assay: Inhibition of BRAF Lys2 labeling site in human A-375 cells at 0.5 uM by KiNativ Profiling analysis relative to control; format: cell-based
[7] = molecular target: Bone morphogenetic protein receptor type-1A (Homo sapiens) (UniProt P36894); assay: Inhibition of BMPR1A (unknown origin) at 1 uM by Ambit Kinomescan binding assay relative to control; values are per cent of control
[8] = molecular target: Ribosomal protein S6 kinase alpha-1 (Homo sapiens) (UniProt Q15418); assay: Inhibition of C-terminal RSK1 kinase domain 2 (unknown origin) at 1 uM by Ambit Kinomescan binding assay relative to control
Method in brief: (§1)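 In vitro ATP-site competition binding assay against a panel of over 420 kinases (KinomeScan), with compound tested at 10 or 1 μM.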

[9] = molecular target: T2, NUAK family SNF1-like kinase 2 (Homo sapiens) (UniProt Q9H093); assay: Inhibition of SNARK (unknown origin) at 1 uM by Ambit Kinomescan binding assay relative to control
T2 sequence (whole entry): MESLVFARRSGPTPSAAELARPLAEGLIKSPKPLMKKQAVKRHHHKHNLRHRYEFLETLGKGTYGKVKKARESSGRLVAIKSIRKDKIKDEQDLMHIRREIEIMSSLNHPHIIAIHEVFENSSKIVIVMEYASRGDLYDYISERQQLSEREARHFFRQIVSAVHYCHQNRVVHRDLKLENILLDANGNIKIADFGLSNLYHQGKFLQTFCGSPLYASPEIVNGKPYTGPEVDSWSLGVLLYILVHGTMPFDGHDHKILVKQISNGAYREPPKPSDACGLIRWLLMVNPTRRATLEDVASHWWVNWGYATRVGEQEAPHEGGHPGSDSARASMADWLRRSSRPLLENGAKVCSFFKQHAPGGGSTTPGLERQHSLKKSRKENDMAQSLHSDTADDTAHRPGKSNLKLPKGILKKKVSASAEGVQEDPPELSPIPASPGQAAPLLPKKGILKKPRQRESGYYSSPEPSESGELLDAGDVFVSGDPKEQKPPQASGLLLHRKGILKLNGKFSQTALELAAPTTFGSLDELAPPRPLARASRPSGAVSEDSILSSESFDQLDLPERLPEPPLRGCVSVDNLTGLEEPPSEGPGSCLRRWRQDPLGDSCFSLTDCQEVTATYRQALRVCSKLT

[10] = molecular target: Ephrin type-A receptor 5 (Homo sapiens) (UniProt P54756); assay: Inhibition of EPHA5 (unknown origin) at 1 uM by Ambit Kinomescan binding assay relative to control
[11] = molecular target: Serine/threonine-protein kinase PknB (Mycobacterium tuberculosis) (UniProt P9WI81); assay: Inhibition of Mycobacterium tuberculosis PKNB at 1 uM by Ambit Kinomescan binding assay relative to control; method in brief: as §1
[12] = molecular target: 5'-AMP-activated protein kinase catalytic subunit alpha-1 (Homo sapiens) (UniProt Q13131); assay: Inhibition of AMPKa1 Lys2 labeling site in human A-375 cells at 5 uM by KiNativ Profiling analysis relative to control; format: cell-based
Sequence of 5'-AMP-activated protein kinase catalytic subunit alpha-1 (Homo sapiens) (Q13131 whole entry, looked up): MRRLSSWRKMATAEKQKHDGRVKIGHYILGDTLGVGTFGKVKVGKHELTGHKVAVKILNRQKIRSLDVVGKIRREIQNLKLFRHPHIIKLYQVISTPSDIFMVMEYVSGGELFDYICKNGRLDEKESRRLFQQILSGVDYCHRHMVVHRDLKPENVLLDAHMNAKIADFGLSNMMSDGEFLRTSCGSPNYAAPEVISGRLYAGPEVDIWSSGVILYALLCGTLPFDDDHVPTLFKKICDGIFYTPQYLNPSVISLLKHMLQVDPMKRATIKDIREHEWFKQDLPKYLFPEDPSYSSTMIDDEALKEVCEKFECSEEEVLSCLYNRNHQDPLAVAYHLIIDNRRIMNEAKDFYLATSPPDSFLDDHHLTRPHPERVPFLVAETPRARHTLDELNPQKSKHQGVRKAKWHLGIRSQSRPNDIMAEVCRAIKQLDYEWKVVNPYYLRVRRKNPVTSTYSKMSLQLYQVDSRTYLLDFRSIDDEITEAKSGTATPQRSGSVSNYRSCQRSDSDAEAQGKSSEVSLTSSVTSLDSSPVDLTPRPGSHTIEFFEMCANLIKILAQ

Sequence of Serine/threonine-protein kinase N1 (Homo sapiens) (Q16512 2-942 limits assumed): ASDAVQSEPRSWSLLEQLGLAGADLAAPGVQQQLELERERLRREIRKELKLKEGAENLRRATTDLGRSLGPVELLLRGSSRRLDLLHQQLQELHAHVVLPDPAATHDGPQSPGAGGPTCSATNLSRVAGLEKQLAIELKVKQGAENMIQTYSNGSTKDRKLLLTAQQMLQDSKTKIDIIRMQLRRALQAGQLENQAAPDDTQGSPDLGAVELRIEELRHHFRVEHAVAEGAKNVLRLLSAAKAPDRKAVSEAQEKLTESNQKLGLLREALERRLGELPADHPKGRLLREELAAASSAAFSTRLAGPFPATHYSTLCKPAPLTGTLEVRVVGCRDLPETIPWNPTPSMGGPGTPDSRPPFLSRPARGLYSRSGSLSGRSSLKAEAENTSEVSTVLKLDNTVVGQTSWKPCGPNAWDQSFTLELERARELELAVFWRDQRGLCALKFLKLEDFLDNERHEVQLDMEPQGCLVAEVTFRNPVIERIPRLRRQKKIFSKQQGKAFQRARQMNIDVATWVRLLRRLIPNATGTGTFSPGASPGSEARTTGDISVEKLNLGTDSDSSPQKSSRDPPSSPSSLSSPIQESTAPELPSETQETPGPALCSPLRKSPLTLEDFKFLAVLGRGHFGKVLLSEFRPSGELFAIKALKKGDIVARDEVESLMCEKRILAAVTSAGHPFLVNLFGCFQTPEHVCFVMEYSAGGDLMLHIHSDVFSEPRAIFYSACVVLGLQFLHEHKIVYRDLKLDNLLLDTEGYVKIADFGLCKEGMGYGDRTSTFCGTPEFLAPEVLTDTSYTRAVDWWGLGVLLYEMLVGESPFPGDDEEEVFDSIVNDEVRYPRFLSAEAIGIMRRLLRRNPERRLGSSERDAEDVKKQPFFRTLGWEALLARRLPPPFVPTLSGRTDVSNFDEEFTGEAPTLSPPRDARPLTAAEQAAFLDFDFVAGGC
Sequence of Ephrin type-A receptor 5 (Homo sapiens) (P54756 whole entry): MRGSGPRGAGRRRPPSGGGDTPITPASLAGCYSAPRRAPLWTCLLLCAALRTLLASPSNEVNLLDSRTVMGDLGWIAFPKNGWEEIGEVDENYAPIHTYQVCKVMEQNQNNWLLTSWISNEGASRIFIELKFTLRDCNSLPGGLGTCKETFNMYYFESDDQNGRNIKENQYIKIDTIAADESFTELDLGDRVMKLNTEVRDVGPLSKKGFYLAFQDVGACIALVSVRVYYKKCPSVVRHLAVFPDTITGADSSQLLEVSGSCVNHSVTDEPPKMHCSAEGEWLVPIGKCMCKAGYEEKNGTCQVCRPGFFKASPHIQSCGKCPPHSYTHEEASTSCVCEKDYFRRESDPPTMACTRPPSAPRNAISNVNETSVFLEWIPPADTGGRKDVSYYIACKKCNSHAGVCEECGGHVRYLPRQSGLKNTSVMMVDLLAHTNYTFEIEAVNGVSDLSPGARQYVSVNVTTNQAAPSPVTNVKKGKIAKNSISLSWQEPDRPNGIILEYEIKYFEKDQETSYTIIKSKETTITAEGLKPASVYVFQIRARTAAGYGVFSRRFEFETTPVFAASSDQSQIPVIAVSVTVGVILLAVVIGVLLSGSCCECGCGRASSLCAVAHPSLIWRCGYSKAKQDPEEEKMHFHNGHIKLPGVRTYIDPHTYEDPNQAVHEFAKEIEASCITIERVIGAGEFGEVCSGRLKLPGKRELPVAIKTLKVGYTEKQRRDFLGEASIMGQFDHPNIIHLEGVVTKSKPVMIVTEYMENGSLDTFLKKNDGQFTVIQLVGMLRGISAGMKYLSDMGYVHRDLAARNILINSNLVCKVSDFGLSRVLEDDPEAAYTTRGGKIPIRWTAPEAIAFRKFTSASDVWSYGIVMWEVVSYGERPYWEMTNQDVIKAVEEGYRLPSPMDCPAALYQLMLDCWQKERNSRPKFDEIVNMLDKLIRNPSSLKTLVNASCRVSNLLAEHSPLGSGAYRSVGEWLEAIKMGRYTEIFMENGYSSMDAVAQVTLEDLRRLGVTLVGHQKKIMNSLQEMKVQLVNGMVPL
Sequence of Serine/threonine-protein kinase PknB (Mycobacterium tuberculosis) (P9WI81 whole entry): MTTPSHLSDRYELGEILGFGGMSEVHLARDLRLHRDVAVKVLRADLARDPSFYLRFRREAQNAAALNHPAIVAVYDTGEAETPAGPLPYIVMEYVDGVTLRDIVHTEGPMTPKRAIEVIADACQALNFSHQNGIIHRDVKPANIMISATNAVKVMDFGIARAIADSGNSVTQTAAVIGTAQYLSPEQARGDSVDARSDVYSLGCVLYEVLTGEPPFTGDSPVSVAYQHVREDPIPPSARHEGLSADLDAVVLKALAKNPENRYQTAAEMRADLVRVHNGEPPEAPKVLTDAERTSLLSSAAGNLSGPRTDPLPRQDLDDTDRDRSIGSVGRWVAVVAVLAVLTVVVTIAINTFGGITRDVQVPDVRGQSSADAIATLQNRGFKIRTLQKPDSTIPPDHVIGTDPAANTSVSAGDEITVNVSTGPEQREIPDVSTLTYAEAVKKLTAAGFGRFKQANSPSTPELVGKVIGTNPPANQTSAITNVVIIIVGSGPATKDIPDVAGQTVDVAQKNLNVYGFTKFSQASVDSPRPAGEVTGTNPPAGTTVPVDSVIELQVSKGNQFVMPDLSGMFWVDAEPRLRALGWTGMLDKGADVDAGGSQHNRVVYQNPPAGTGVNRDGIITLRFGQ
Sequence of Serine/threonine-protein kinase tousled-like 2 (Homo sapiens) (Q86UE8 whole entry, looked up): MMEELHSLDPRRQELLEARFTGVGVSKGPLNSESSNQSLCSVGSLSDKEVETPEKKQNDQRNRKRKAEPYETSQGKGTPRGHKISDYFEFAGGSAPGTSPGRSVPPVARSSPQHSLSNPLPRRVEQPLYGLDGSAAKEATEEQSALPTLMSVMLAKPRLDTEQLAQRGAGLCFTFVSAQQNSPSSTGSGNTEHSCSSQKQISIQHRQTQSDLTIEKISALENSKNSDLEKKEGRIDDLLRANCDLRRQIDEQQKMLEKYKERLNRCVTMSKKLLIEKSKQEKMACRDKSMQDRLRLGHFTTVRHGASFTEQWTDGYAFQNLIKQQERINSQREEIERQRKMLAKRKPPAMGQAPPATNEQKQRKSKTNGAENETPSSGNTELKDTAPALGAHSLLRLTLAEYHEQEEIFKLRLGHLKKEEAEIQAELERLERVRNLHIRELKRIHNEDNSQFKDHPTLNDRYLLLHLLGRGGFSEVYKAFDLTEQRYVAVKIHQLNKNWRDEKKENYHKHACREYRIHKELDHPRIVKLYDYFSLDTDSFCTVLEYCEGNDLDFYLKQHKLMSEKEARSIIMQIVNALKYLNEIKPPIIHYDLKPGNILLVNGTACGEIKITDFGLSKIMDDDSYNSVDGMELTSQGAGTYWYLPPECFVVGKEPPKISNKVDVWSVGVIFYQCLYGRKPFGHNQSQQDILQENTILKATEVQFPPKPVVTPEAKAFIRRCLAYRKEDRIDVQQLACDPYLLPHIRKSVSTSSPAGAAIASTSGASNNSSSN
Sequence of Serine/threonine-protein kinase Nek7 (Homo sapiens) (Q8TDX7 whole entry, looked up): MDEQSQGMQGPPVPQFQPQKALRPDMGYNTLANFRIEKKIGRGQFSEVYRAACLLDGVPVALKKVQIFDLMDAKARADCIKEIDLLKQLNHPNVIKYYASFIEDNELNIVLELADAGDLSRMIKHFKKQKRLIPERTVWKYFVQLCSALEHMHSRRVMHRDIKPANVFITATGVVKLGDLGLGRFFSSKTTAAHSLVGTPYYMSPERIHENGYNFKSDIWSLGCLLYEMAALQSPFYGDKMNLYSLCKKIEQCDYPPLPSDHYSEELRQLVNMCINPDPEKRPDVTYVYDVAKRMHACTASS
Sequence of Ribosomal protein S6 kinase alpha-1 (Homo sapiens) (Q15418 whole entry, the tested form may be a part): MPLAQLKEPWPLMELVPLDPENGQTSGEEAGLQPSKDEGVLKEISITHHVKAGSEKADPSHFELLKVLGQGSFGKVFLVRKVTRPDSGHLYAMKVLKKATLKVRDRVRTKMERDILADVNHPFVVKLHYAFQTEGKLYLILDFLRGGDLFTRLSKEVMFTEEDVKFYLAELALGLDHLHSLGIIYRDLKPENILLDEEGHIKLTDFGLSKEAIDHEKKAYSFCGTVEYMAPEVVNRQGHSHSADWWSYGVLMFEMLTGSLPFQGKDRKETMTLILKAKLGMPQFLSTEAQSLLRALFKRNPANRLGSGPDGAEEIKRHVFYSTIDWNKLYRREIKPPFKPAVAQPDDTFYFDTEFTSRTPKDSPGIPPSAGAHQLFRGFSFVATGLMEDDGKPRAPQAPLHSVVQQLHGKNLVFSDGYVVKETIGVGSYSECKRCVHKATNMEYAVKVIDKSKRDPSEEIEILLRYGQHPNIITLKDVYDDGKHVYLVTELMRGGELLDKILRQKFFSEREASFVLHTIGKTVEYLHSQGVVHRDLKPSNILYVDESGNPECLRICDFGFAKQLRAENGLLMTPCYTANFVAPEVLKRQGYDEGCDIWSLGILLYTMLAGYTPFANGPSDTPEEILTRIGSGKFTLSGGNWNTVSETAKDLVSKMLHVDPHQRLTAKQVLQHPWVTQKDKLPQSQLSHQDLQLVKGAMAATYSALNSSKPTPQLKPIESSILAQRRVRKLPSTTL

Structure (SMILES)	inhibition [1] [%]	inhibition [2]	inhibition [3]	inhibition [4]	inhibition [5] [%]	inhibition [6] [%]	residual activity [7] [%]	inhibition [8] [%]	inhibition [9] [%]	inhibition [10] [%]	inhibition [11] [%]	inhibition [12] [%]
CCN1CCN(Cc2ccc(NC(=O)c3ccc(C)c(Oc4ccnc5[nH]ccc45)c3)cc2C(F)(F)F)CC1	-3.3	inactive	inactive	inactive								
CCN1CCN(Cc2ccc(NC(=O)c3ccc(C)c(/C=C/c4cnc5[nH]ccc5c4OC)c3)cc2C(F)(F)F)CC1					24.4	58.7	100	50	76	21	84	18.5
